Data taken from ChEMBL document CHEMBL2157939 (J Med Chem, 2012).
Activity calls are given as the source filed them.

What was measured:
Rattus norvegicus [1] = assay: Antinociceptive activity in Sprague-Dawley rat chronic constriction injury model assessed as paw withdrawal threshold to von Frey filament-induced pain at 5 and 16 umol/kg, iv administered as bolus injection measured up to 1.5 hrs; format: functional, organism-based
Summary of the method: (§1)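 Male SD rats (160−200 g at purchase) with CCI of left sciatic nerve (four loose silk ligatures, Bennett-Xie) under isoflurane. Single iv bolus doses 0.16 to 16 μmol/kg.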

Caco-2 [2] = assay: Permeability across human Caco2 cells at 200 µM by LC/MS analysis in presence of glucose; format: ADME, cell-based; details: caco-2, 200 µM
Summary of the method: (§2)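 Caco-2 monolayers (passages 55−75; DMEM with 10% FBS, 1% L-glutamine, 1% nonessential amino acids, 37 °C, 5% CO2) used for apparent permeability; compound quantified by LC-MS.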

Rattus norvegicus [3] = assay: Antinociceptive activity in Sprague-Dawley rat chronic constriction injury model assessed as reduction in Von Frey filament-induced mechanical allodynia in ipsilateral hind paw at 8 and 16 umol/kg, po up to 2 hrs; format: functional, organism-based
[4] = Selectivity ratio of Ki for kappa-opioid receptor to Ki for mu-opioid receptor
Summary of the method: (§3)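 Competitive displacement scintillation proximity assay on frozen membranes from CHO-K1 cells stably expressing human MOR, DOR or KOR, with wheatgerm agglutinin-coated SPA beads. Labels: MOR [3H]DAMGO, DOR [3H]DPDPE, KOR [3H]diprenorphine. Eight compound concentrations from 10 pM to 1 μM. Three independent experiments, each in triplicate, reported as mean ± SEM. The ratio is each Ki divided by the MOR Ki.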

[5] = molecular target: Delta-type opioid receptor (Homo sapiens, UniProt P41143); assay: Displacement of [3H]DPDPE from delta-opioid receptor expressed in CHOK1 cells after overnight incubation by scintillation proximity assay; format: cell-based, CHO-K1
Summary of the method: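 Competitive displacement of [3H]DPDPE from human DOR in membranes of stably transfected CHOK1 cells, WGA-coated SPA beads. Eight concentrations, 10 pM to 1 μM; three independent experiments in triplicate, mean ± SEM.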

Rattus norvegicus [6] = assay: Antinociceptive activity in Sprague-Dawley rat chronic constriction injury model assessed as paw withdrawal threshold to von Frey filament-induced pain at 5 and 16 umol/kg, iv administered as bolus injection measured at 15 mins; format: functional, organism-based; summary of the method: as §1
[7] = Apparent permeability across human Caco2 cells at 200 uM by LC/MS analysis; format: ADME, cell-based; details: Caco-2; summary of the method: as §2
[8] = Selectivity ratio of Ki for delta-opioid receptor to Ki for mu-opioid receptor; summary of the method: as §3
Rattus norvegicus [9] = assay: Antinociceptive activity in Sprague-Dawley rat chronic constriction model assessed as reduction in Von Frey filament-induced mechanical allodynia in contralateral hind paw at 5 umol/kg, iv administered as bolus injection; format: functional, organism-based
Caco-2 [10] = assay: Permeability across human Caco2 cells at 200 µM by LC/MS analysis in presence of lactose; format: ADME, cell-based; details: caco-2, 200 µM; summary of the method: as §2
Mu-type opioid receptor [11] = molecular target: T1, Mu-type opioid receptor (Homo sapiens, UniProt P35372); assay: Displacement of [3H]DAMGO from mu-opioid receptor expressed in CHOK1 cells after overnight incubation by scintillation proximity assay; format: cell-based, CHO-K1
Rattus norvegicus [12] = assay: Antinociceptive activity in Sprague-Dawley rat chronic constriction model assessed as reduction in Von Frey filament-induced mechanical allodynia in ipsilateral hind paw at 5 umol/kg, iv administered as bolus injection 5 mins post-naloxone coadministration; format: functional, organism-based
Summary of the method: (§4)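 CCI rats (n = 6) given single sc naloxone hydrochloride 10 mg/kg or vehicle 5 min before single iv bolus of test item.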

Rattus norvegicus [13] = assay: Antinociceptive activity in iv dosed Sprague-Dawley rat chronic constriction injury model assessed as paw withdrawal threshold to von Frey filament-induced pain administered as bolus injection; format: functional; summary of the method: as §1
[14] = Half life in human plasma at 1 mg/ml by RP-HPLC analysis; format: ADME, cell-free
Rattus norvegicus [15] = assay: Antinociceptive activity in Sprague-Dawley rat chronic constriction model assessed as reduction in Von Frey filament-induced mechanical allodynia in contralateral hind paw at 8 umol/kg, po; format: functional, organism-based
Rattus norvegicus [16] = assay: Effect on gastrointestinal motility in fasted Sprague-Dawley rat assessed as gastrointestinal propulsion of charcoal meal at 16 umol/kg, po administered prior to charcoal meal measured after 1 hr ( Rvb = 66.5 3.8% ); format: ADME, organism-based; details: in vivo
Summary of the method: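 Rats 200−250 g fasted ~16 h (water allowed), n = 8 per group, dosed orally just before gavage of 1 mL aqueous 10% activated charcoal/5% gum Arabic. Killed 1 h later (ip pentobarbital, cervical dislocation); small intestine length pylorus to ileocecal junction and farthest charcoal front measured as % propulsion.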

Caco-2 [17] = assay: Permeability across human Caco2 cells at 200 µM by LC/MS analysis in presence of galactose; format: ADME, cell-based; details: caco-2, 200 µM; summary of the method: as §2
Rattus norvegicus [18] = assay: Antinociceptive activity in po dosed Sprague-Dawley rat chronic constriction injury model assessed as reduction in Von Frey filament-induced mechanical allodynia in ipsilateral hind paw; format: functional
Rattus norvegicus [19] = assay: Antinociceptive activity in Sprague-Dawley rat chronic constriction injury model assessed as reduction in Von Frey filament-induced mechanical allodynia in ipsilateral hind paw at 8 and 16 umol/kg, po at 0.75 to 1 hr; format: functional, organism-based
Mu-type opioid receptor [20] = molecular target: T1, Mu-type opioid receptor; assay: Agonist activity at mu-opioid receptor in human SH-SY5Y cells assessed as inhibition of forskolin-stimulated cAMP accumulation after 30 mins by immunoassay; format: functional, cell-based
Rattus norvegicus [21] = assay: Induction of constipation in fasted Sprague-Dawley rat assessed as inhibition of castor oil-induced diarrhea at 16 umol/kg, po administered 5 mins prior to castor-oil challenge measured up to 8 hrs; format: organism-based; details: in vivo
Summary of the method: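 Drug-naive rats, 200−250 g, fasted ~16 h with water, then 1 h in individual wire-mesh cages without food or water. Oral test item or vehicle; 5 min later 1 mL castor oil by gavage. Diarrhea presence checked hourly to 8 h, scored by fecal boli weight and consistency.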

Plasma = assay: Plasma concentration in Sprague-Dawley rat at 10 umol/kg, po from 30 to 60 mins by LC/MS analysis; format: ADME, organism-based; details: in vivo, BLD = below limit of detection
Summary of the method: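 Male SD rats, 280−310 g, gavaged with 500 μL of […] aqueous solution (10 μmol/kg). Tail-vein blood at 30, 60, 90 min into heparin tubes; plasma protein-precipitated with 3 volumes acetonitrile, supernatant quantified by LC-MS; n = 4.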

Rattus norvegicus [22] = assay: Antinociceptive activity in Sprague-Dawley rat chronic constriction injury model assessed as paw withdrawal threshold to von Frey filament-induced pain 16 umol/kg, iv administered as bolus injection measured at 15 mins; format: functional, organism-based; summary of the method: as §1
Rattus norvegicus [23] = assay: Antinociceptive activity in Sprague-Dawley rat chronic constriction model assessed as reduction in Von Frey filament-induced mechanical allodynia in ipsilateral hind paw at 2 umol/kg, iv administered as bolus injection 5 mins post-naloxone coadministration; format: functional, organism-based; summary of the method: as §4
Rattus norvegicus [24] = assay: Antinociceptive activity in Sprague-Dawley rat chronic constriction model assessed as reduction in Von Frey filament-induced mechanical allodynia in contralateral hind paw at 2 umol/kg, iv administered as bolus injection; format: functional, organism-based
Rattus norvegicus [25] = assay: Antinociceptive activity in Sprague-Dawley rat chronic constriction injury model assessed as reduction in Von Frey filament-induced mechanical allodynia in ipsilateral hind paw at 8 umol/kg, po; format: functional, organism-based

T1 sequence (P35372 whole entry): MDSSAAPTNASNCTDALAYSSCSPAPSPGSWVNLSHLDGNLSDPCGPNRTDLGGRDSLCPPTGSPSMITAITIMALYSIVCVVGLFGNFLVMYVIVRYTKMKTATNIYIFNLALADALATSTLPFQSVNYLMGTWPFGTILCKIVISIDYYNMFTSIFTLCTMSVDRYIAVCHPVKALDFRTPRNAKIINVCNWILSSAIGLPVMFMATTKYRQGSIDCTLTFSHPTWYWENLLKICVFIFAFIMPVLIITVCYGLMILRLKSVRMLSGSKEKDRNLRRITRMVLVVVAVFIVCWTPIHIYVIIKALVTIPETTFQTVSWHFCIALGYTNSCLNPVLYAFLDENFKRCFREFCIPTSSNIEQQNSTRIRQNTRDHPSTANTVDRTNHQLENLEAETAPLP
Delta-type opioid receptor, sequence (P41143 whole entry): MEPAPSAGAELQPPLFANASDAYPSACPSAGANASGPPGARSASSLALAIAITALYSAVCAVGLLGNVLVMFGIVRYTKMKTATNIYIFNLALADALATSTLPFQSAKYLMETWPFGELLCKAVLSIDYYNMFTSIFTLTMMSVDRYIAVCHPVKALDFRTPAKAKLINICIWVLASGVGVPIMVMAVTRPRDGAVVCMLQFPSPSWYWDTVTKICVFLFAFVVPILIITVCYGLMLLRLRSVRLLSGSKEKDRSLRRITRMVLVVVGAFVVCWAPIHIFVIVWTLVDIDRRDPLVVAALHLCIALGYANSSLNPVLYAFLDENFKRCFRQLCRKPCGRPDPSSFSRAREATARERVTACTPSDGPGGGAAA

With `NC(=O)[C@H](Cc1ccccc1)NC(=O)[C@H](Cc1c[nH]c2ccccc12)NC(=O)[C@@H]1CCCN1C(=O)[C@H](Cc1ccc(O)cc1)NC(=O)CCC(=O)N[C@@H]1O[C@H](CO)[C@@H](O[C@@H]2O[C@H](CO)[C@H](O)[C@H](O)[C@H]2O)[C@H](O)[C@H]1O` the Activity (Rattus norvegicus [1]) was “Active”, the permeability (Caco-2 [2]) was “permeable” and the Activity (Rattus norvegicus [3]) was “Active”. The Ratio Ki [4] was 105, the Ki [5] was 4750 nM and the Activity (Rattus norvegicus [6]) was “Active”. The Papp at 200 µM [7] was 76 ×10⁻⁶ cm/s, the Ratio Ki [8] was 319 and the Activity (Rattus norvegicus [9]) was “inactive”. For the same molecule, the permeability (Caco-2 [10]) was “impermeable”, the Ki (Mu-type opioid receptor [11]) was 14.9 nM and the Activity (Rattus norvegicus [12]) was “inactive”. For the same molecule, the ED50 (Rattus norvegicus [13]) was 8.3 µmol/kg, the half-life at 1 mg/ml [14] was 57.3 min and the Activity (Rattus norvegicus [15]) was “inactive”. The Activity (Rattus norvegicus [16]) was 58.5%, the permeability (Caco-2 [17]) was “impermeable” and the Activity (Rattus norvegicus [18]) was “Dose-dependent effect”. The ED50 (Rattus norvegicus [18]) was 19.6 µmol/kg, the Activity (Rattus norvegicus [19]) was “Active” and the IC50 (Mu-type opioid receptor [20]) was 590 nM. For the same molecule, the Activity (Rattus norvegicus [21]) was “Non-toxic”.
`CC(C)NCC(O)COc1cccc2ccccc12` (configuration not stated) [PROPRANOLOL] showed a Papp at 200 µM [7] of 150 ×10⁻⁶ cm/s.
In the case of `NC(=O)[C@H](Cc1ccccc1)NC(=O)[C@H](Cc1c[nH]c2ccccc12)NC(=O)[C@@H]1CCCN1C(=O)[C@@H](N)Cc1ccc(O)cc1` [ENDOMORPHIN-1], the Papp at 200 µM [7] is reported as 0.11 ×10⁻⁶ cm/s, the Cp (Plasma) is reported as “BLD” and the Activity (Rattus norvegicus [22]) is reported as “inactive”.
With `CN1CC[C@]23c4c5ccc(O)c4O[C@H]2[C@@H](O)C=C[C@H]3[C@H]1C5` [MORPHINE] the Activity (Rattus norvegicus [23]) was “inactive”, the Activity (Rattus norvegicus [24]) was “Active” and the Activity (Rattus norvegicus [25]) was “Active”. The ED50 (Rattus norvegicus [13]) was 2.6 µmol/kg, the Activity (Rattus norvegicus [15]) was “Active” and the ED50 (Rattus norvegicus [18]) was 20.7 µmol/kg.
